Reference: article PMC7096758 (Heliyon, 2020)

Tests used:
[1] = Cytotoxicity in mammalian cells; assay type: cell-based, BALB/c mice; settings: BALB/c, mouse, bone marrow-derived macrophages (BMDM)
Method in brief: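 Bone-marrow cells from BALB/c mice were differentiated for 7 days at 37 °C, 5% CO2. The medium was DMEM with 10% FBSi, 1% NEAA and 10% L929-conditioned medium. The resulting macrophages were exposed to test compound at up to 40 μM for 24 h. Viability was measured by resazurin assay. CC50 was calculated from percent viability relative to untreated control.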

[2] = system: L. amazonensis promastigotes; test: Activity against promastigotes; assay type: cell-based; settings: Leishmania amazonensis, 24 h, read-out: IC50 L. amazonensis (P)
Method in brief: (§1)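 Promastigotes of L. major MHOM/SA/85/JISH118 or L. amazonensis MHOM/BR/LTB0016 were kept at 25 °C for at most 10 passages in Schneider's with 10% FBSi, 2% human urine and 5 mM HEPES. Late-exponential cells were seeded at 3×10^6 cells/mL. They were treated 24 h with test compound (DMSO stock diluted in Schneider's), in triplicate. Controls were 0.5% DMSO and amphotericin B. Resazurin read-out; IC50 fitted.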

[3] = system: L. major promastigotes; test: Activity against promastigotes; assay type: cell-based; settings: Leishmania major, 24 h, read-out: IC50 L. major (P)
Method in brief: as §1

[4] = system: L. infantum promastigotes; test: Activity against promastigotes; assay type: cell-based; settings: Leishmania infantum, 24 h, read-out: IC50 L. infantum (P)
Method in brief: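 L. infantum MHOM/MA/67/ITMAP263 promastigotes were grown at 25 °C for at most 10 passages in RPMI with 10% FBSi and 5 mM HEPES, pH 7.4. Late-exponential cells were seeded at 3×10^6 cells/mL and exposed for 24 h to test compound (DMSO stock diluted in RPMI), in triplicate. Controls were 0.5% DMSO and amphotericin B. Resazurin fluorescence gave viability and IC50 was fitted.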

[5] = system: L. infantum axenic amastigotes; test: Activity against axenic amastigotes; assay type: cell-based; settings: Leishmania infantum, 24 h, read-out: IC50 L. infantum (AA)
Method in brief: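 L. infantum axenic amastigotes came from parasites recently recovered from infected mouse spleen. They were kept at 37 °C, 5% CO2 in MAA with 20% iFBS, 2 mM Glutamax and 0.023 mM hemin. Cells were seeded at 1.5×10^5 per well in MAA20. Test compound was dissolved in DMSO and diluted in medium for 24 h, in triplicate. Controls were 0.5% DMSO and amphotericin B. Viability was read by resazurin fluorescence and IC50 fitted.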

[6] = system: L. infantum intracellular amastigotes; test: IC50 against Leishmania intracellular amastigotes in infected macrophages; assay type: cell-based, Leishmania infantum; settings: CC50 BMDM versus IC50 intracellular amastigotes
Method in brief: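 Ratio of BMDM CC50 (resazurin, 24 h) to intracellular IC50. For IC50, BALB/c BMDM were infected 3 h with stationary-phase L. infantum promastigotes (10:1), then washed. After 24 h, test compound in DMEM was added for 24 h, with 0.5% DMSO and amphotericin B controls. Cells were fixed, DAPI/CellMask stained and imaged automatically. IC50 was derived from percent infected macrophages.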

IC50 [2]	IC50 [3]	IC50 [4]	IC50 [5]	Compound	CC50 at 24 h [1]	selectivity index [6]
10 to 20 µM	> 20 µM	–	–	CC1(C)CC(=O)c2cc(CNC(=O)C/C=C/c3ccccc3)ccc2N1 [Compound 14e, (E)-N-((2,2-dimethyl-4-oxo-1,2,3,4-tetrahydroquinolin-6-yl)methyl)-4-phenylbut-3-enamide]	> 40 µM	–
> 20 µM	> 20 µM	> 20 µM	–	CC1(C)CC(=O)c2cc(CNC(=O)/C=C/c3cccs3)ccc2N1 [Compound 14f, (E)-N-((2,2-dimethyl-4-oxo-1,2,3,4-tetrahydroquinolin-6-yl)methyl)-3-(thiophen-2-yl)acrylamide]	> 40 µM	–
> 20 µM	> 20 µM	> 20 µM	–	CC(C)=CC(=O)NCc1ccc2c(c1)C(=O)CC(C)(C)N2 [Compound 14d, N-((2,2-dimethyl-4-oxo-1,2,3,4-tetrahydroquinolin-6-yl)methyl)-3-methylbut-2-enamide]	> 40 µM	–
> 20 µM	> 20 µM	> 20 µM	–	C/C=C(\CO)C(=O)NCc1ccc2c(c1)C(=O)CC(C)(C)N2 [Compound 14g, (E)-N-((2,2-dimethyl-4-oxo-1,2,3,4-tetrahydroquinolin-6-yl)methyl)-2-(hydroxymethyl)but-2-enamide]	–	–
> 20 µM	> 20 µM	> 20 µM	–	Cc1ccc(Cc2ccc3c(c2)C(=O)CC(C)(C)O3)cc1 [Compound 21, 2,2-dimethyl-6-(4-methylbenzyl)chroman-4-one]	–	–
> 20 µM	> 20 µM	> 20 µM	–	C/C=C(\C)C(=O)NCc1ccc2c(c1)C(=O)CC(C)(C)N2 [Compound 14c, (E)-N-((2,2-dimethyl-4-oxo-1,2,3,4-tetrahydroquinolin-6-yl)methyl)-2-methylbut-2-enamide]	> 40 µM	–

The remaining lines, values behind:

Compound	IC50 [2]	IC50 [3]	IC50 [4]	IC50 [5]	CC50 at 24 h [1]	selectivity index [6]
C/C=C/C(=O)NCc1ccc2c(c1)C(=O)CC(C)(C)N2 [Compound 14b, (E)-N-((2,2-dimethyl-4-oxo-1,2,3,4-tetrahydroquinolin-6-yl)methyl)but-2-enamide]	> 20 µM	> 20 µM	> 20 µM	–	> 40 µM	–
C/C=C(\CO)C(=O)NCc1ccc2c(c1)C(=O)CC(C)(C)O2 [Compound 13a, (E)-N-((2,2-dimethyl-4-oxochroman-6-yl)methyl)-2-(hydroxymethyl)but-2-enamide]	> 20 µM	> 20 µM	> 20 µM	–	–	–
C[C@@H]1[C@H](O)[C@@H](C)/C=C/C=C/C=C/C=C/C=C/C=C/C=C/[C@H](O[C@@H]2O[C@H](C)[C@@H](O)[C@H](N)[C@@H]2O)C[C@@H]2O[C@](O)(C[C@@H](O)C[C@@H](O)[C@H](O)CC[C@@H](O)C[C@@H](O)CC(=O)O[C@H]1C)C[C@H](O)[C@H]2C(=O)O [Amphotericin B, reference compound]	0.2 ± 0.06 µM	0.17 ± 0.08 µM	0.18 ± 0.09 µM	0.4 ± 0.3 µM	4.37 ± 0.97 µM	–
CCCCCCCCNCc1ccc2c(c1)C(=O)CC(C)(C)O2 [Compound 13c, 2,2-dimethyl-6-((octylamino)methyl)chroman-4-one]	–	–	–	25.3 ± 2.1 µM	40.2 ± 5.7 µM	1.6
C/C=C(\CO)C(=O)OCc1ccc2c(c1)C(=O)CC(C)(C)O2 [Compound 12a, (2,2-dimethyl-4-oxochroman-6-yl)methyl (E)-2-(hydroxymethyl)but-2-enoate]	> 20 µM	> 20 µM	> 20 µM	–	–	–
